Test: Toxicity liver stage against HepG2, at 10uM
Assay type: cell-based
Design: test concentration 10 uM, cell line HepG2-A16-CD81EGFP
Details: human, HepG2-A16-CD81EGFP cells; read-out: INHIBITION
In short: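 Uninfected HepG2-A16-CD81EGFP cells, 3 × 10^3 per well, 1536-well, plated on prespotted compound at 10 μM final, parasite-free screening media added to match infected plates; puromycin 10 μM positive, DMSO 0.5% negative; run in parallel with 48 h PbLuc assay at 37 °C, 5% CO2; viability by CellTiter-Glo luminescence, normalized to controls.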

SMILES	cytotoxicity at 10 µM [%]
CCC(CC)CS(=O)(=O)NC(=O)C1CCCC1	-13.3
Cc1ccccc1CC(=O)N1CCc2c(ncnc2N2CCOCC2)C1	-3.39
CC(C)(C)n1cc(C(=O)N2CCCN(Cc3cccs3)CC2)cn1	-5.95
CCN(Cc1ccc(C(C)C)cc1)C(=O)c1csc(CN(C)C)n1	-3.84
O=C1CCC(C(=O)Nc2ccc(=O)n(Cc3ccc(Cl)c(Cl)c3)c2)N1 (stereo unspecified)	-8.47
CCC(CC(=O)Nc1ccc2c(c1)CC(=O)N2)c1ccccc1 (stereo unspecified)	-1.06
Cc1nc(-c2ccc(Cl)s2)sc1C(=O)O	7.51
Cc1nc2ccnn2c(C)c1CCC(=O)N1CCN(C2CC2)CC1	-7.2
Cc1cnn(CC2CCCN2Cc2nccn2CC(F)(F)F)c1 (stereo unspecified)	-8.5
O=C(NCC1CC2(CO1)CN(Cc1cccs1)C2)C1CCC1 (stereo unspecified)	-94.1
Cn1cncc1-c1nnc([C@H]2CCN(CC3CCCCC3)C2)o1	-4.65
Cc1noc([C@@H]2CCO[C@@H]3CCN(C(=O)Cc4ccsc4)C[C@@H]32)n1	10.4
Cc1ccc(N2CC[C@H]3O[C@H](C(=O)N4CCCCO4)CC[C@H]32)nn1	10.1
Fc1ccc(OCCNCCn2cccn2)cc1	-4.17
O=C(CCc1cc2n(n1)CCNC2)NCCS(=O)(=O)N1CCCC1	0.487
Nc1ncccc1C(=O)NCc1cccc(Br)c1	42.6
OC1(CN2CCOC(Cn3cncn3)C2)CCCCC1 (stereo unspecified)	9.87
Cc1cccc(C)c1NC(=O)c1n[nH]c(-n2cnnc2)n1	-10.6
O=C(NCCc1cscn1)c1coc(CN2CCOCC2)c1	-3.7

SMILES	cytotoxicity at 10 µM [%]
CC(C)[C@H]1CN(Cc2ccncc2)C[C@@H]1NC(=O)C1(C#N)CCOCC1	-4.81
CN(C)c1nc2n(c(=O)n1)CCN2C(=O)Nc1cccc(Cl)c1	8.19
CCNC(=O)C1CCN(c2cc(-c3ccccc3)nc3ccnn23)C1 (stereo unspecified)	-16.9
Cn1nc(CN2CCCC2)c2c1CN(CC1CC1)CC2	-3.27
COc1c(C(=O)N2CCOC(c3cccs3)C2)c(C)nn1C (stereo unspecified)	-0.43
Cn1cccc1C(=O)N1CCCC2(CCCN2Cc2cccnc2)C1 (stereo unspecified)	2.88
NC(=O)CCC1CCCN(c2ccnc3cc(F)ccc23)C1 (stereo unspecified)	14.6
Cc1nc(CCNC2CCN(Cc3ccccc3)C2)sc1C (stereo unspecified)	12.3
C[C@@H](NC(=O)c1cccn1C)c1c(-c2ccc(Cl)cc2)noc1C(=O)O	3
Cc1ccsc1[C@@H]1CCN(C(=O)CCCn2cncn2)C[C@H]1O	-6.91
O=C(c1cnn(-c2ccccc2Cl)c1)N1CCN(CCO)CC1	-4.26
Cc1cc(CN(C)C2CCCN(Cc3noc(C)n3)C2)no1 (stereo unspecified)	1.46
CN(C1CCCCC1)S(=O)(=O)NC1CCCN(c2ncccn2)C1 (stereo unspecified)	3.7
CCN(CC)c1nc(Nc2cccc(C(=O)O)c2)nc2ccccc12	12
CCCS(=O)(=O)N1C[C@@H](Oc2ncccc2F)[C@H]2OCCC[C@H]21	2.95
CCOCCCNC(=O)c1ccccc1S(C)(=O)=O	-1.58
Cc1ccc(CN(CC(=O)N2CCOC(C)C2)C2CC2)cc1 (stereo unspecified)	-11.9
Cc1cc2ccncc2n1CC1(O)CCN(C(=O)c2ccncc2)CC1	7.53
O=C1COC2(CCN(c3ccccn3)CC2)CN1Cc1ccccn1	-0.861

SMILES	cytotoxicity at 10 µM [%]
COc1cc(/C=C/c2ncc(C(=O)O)s2)cc(Cl)c1O	4.14
CC(C)c1cnc(CN(C)C2CCN(CCc3ccncc3)C2)o1 (stereo unspecified)	-0.296
NC(=O)c1cccc(CN2CCc3c(ncn3C3CC3)C2)c1	-4.6
CSC(C)C(=O)N1CCC(Oc2cc(C)ccc2F)(C(=O)O)CC1 (stereo unspecified)	2.88
O=C(c1ccc(SC(F)(F)F)cc1)N1CCOCC1c1ncon1 (stereo unspecified)	-0.449
CCn1ccnc1CN1CCC(N(Cc2ncc(C)o2)C(C)=O)C1 (stereo unspecified)	11.5
COc1ccc(NC(=O)c2cccc(CN3CCCC3C)c2)cc1OC (stereo unspecified)	0.636
CCC(C)(NCC(=O)Nc1nc(C)cs1)c1nc(C)cs1 (stereo unspecified)	16.4
CC(C)(C)NC(=O)C1CSCN1C(=O)CCc1ccco1 (stereo unspecified)	-6.77
COCCNS(=O)(=O)c1cccc2c1CN(C(=O)c1ccccc1)CC2	5.54
Cc1ccsc1CCNC(C)C(=O)NC1CCCC1 (stereo unspecified)	-4.44
O=C(c1ccco1)N1CCCn2cnc(COCC3CC3)c2C1	-75.9
CS(=O)(=O)NC1CCCN(C(=O)c2cccnc2)C1 (stereo unspecified)	-3.75
O=C(CCNC(=O)NC1CCN(C2CC2)CC1)NCc1ccccc1	-0.769
COC1CCN(S(=O)(=O)NCC2COc3ccccc3C2)CC1 (stereo unspecified)	-1.08
Cc1cc(C)nc(N2CCC(C(=O)Nc3n[nH]c(CC(C)C)n3)CC2)n1	5.61
Cc1ccc(C(=O)NC(C)CN2CCCC2=O)c(=O)[nH]1 (stereo unspecified)	-0.524
CN(C)CCCNC(=O)c1ccnc(OCc2ccccc2)c1	-11.5

From ChEMBL document CHEMBL4513216, “Probing the Open Global Health Chemical Diversity Library for Multistage-Active Starting Points for Next-Generation Antimalarials” (ACS Infect Dis, 2020)
